Test results reported in ChEMBL document CHEMBL4028857, “Anchimerically Activated ProTides as Inhibitors of Cap-Dependent Translation and Inducers of Chemosensitization in Mantle Cell Lymphoma” (J Med Chem, 2017).
pIC50: −log10 of the molar value. Active and inactive are the calls of the source. No cut-off for these calls is given here.

Legend:
Granta-519 [1] = assay: Antiproliferative activity against human GRANTA-519 cells after 48 hrs by Annexin V/propidium iodide based flow cytometric analysis; assay type: functional, cell-based; conditions: Granta-519, 48 h
Method in brief: (§1)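 MCL lines treated 48 h with compound re-added daily (alone or with co-drug; ibrutinib 25 µM), then survival assessed by Annexin V/PI flow cytometry.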

[2] = Half life in Sprague-Dawley rat at 2.5 mg/kg, iv by LC-MS/MS analysis; assay type: ADME, organism-based; conditions: in vivo
Method in brief: (§2)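 Female Sprague-Dawley rats (250-274 g, n=3, catheterized femoral/jugular veins) dosed once p.o. by gavage (25 mg/kg) then, after a 3-day washout, i.v. (2.5 mg/kg). Formulation: 10 mg/mL in 0.5% aqueous CMC with 5% DMSO. Serial blood draws to 480 min into K2EDTA; plasma protein-precipitated with acetonitrile plus internal standards; LC-MS/MS (positive MRM); non-compartmental PK; %F from dose-normalized AUC per rat.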

Z-138 [3] = assay: Antiproliferative activity against human Z138 cells preincubated for 48 hrs followed by thymidine addition measure after 16 hrs by Thymidine incorporation assay; assay type: functional, cell-based
Method in brief: (§3)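 MCL lines treated 48 h with compound re-added daily, alone or with co-drug (ibrutinib 25 µM where used), then thymidine added for a further 16 h; proliferation read as thymidine incorporation.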

[4] = target: Eukaryotic translation initiation factor 4E (Homo sapiens) (UniProt P06730); assay: Inhibition of eIF4E in human Mino cells assessed as down regulation of c-Myc protein expression after 48 hrs by Western blot method; assay type: cell-based
Method in brief: (§4)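 MCL lines treated 48 h with compound; protein quantified and Western blotted with eIF4E, eIF4G, actin, c-Myc and Bcl-2 antibodies.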

[5] = Oral bioavailability in Sprague-Dawley rat at 25 mg/kg by LC-MS/MS analysis; assay type: ADME, organism-based; conditions: in vivo; method in brief: as §2
[6] = Half life in HEPES buffer at 80 uM at pH 7.2 by RP-HPLC analysis; assay type: physicochemical
Method in brief: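 Compound at 80 µM in 20 mM HEPES (pH 7.2 or 2.0) incubated at 37 °C; aliquots analyzed by RP-HPLC at 0, 1, 4, 6, 12, 18 and 24 h to follow methylthioalkyl deprotection and derive half-life.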

Granta-519 [7] = assay: Antiproliferative activity against human GRANTA-519 cells preincubated for 48 hrs followed by thymidine addition measure after 16 hrs by Thymidine incorporation assay; assay type: functional, cell-based; method in brief: as §3
[8] = (§5) Antiproliferative activity against human Mino cells preincubated for 48 hrs followed by thymidine addition measure after 16 hrs by Thymidine incorporation assay; assay type: functional, cell-based; method in brief: as §3
Mino = assay: as §5; assay type: functional, cell-based; method in brief: as §3
[9] = target: T1, Adenosine 5'-monophosphoramidase HINT1 (Homo sapiens, UniProt P49773); assay: Prodrug activation in human Mino cells assessed as Hint1 mediated 2-amino-7-(2-(4-chlorophenoxy)ethyl)-9-((2R,3R,4S,5R)-3,4-dihydroxy-5-(phosphonooxymethyl)tetrahydrofuran-2-yl)-6-oxo-6,9-dihydro-1H-purin-7-ium formation per 5 million cells at 150 uM after 12 hrs by LC-MS/MS analysis; assay type: cell-based
Method in brief: (§6)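 Mantle cell lymphoma cells (five million) grown in RPMI with 10% FBS, penicillin/streptomycin and L-glutamine at 37 °C, 5% CO2, then exposed to 150 µM compound for 12 h at 37 °C. Washed with ice-cold PBS, pellet extracted in MeOH/NH4OAc (60:40) with 80 fmol internal standards, three liquid-N2 freeze–thaw cycles, filtered, dried, redissolved in 20 mM HEPES pH 7.2. Analysed by LC-MS/MS against a standard curve.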

[10] = target: Eukaryotic translation initiation factor 4E (Homo sapiens) (UniProt P06730); assay: Inhibition of eIF4E in human Mino cells assessed as potentiation of doxorobucin induced antiproliferation at 100 uM preincubated for 48 hrs followed by thymidine addition measure after 16 hrs by Thymidine incorporation assay; assay type: cell-based; method in brief: as §3
Rattus norvegicus [11] = assay: Clearance in Sprague-Dawley rat at 2.5 mg/kg, iv by LC-MS/MS analysis; assay type: ADME, organism-based; conditions: in vivo; method in brief: as §2
[12] = target: Eukaryotic translation initiation factor 4E (Homo sapiens) (UniProt P06730); assay: Inhibition of eIF4E in human GRANTA-519 cells assessed as increase in p27 protein expression after 48 hrs by Western blot method; assay type: cell-based; method in brief: as §4
Granta-519 [13] = assay: Antiproliferative activity against human GRANTA-519 cells at 200 uM preincubated for 48 hrs followed by thymidine addition measure after 16 hrs by Thymidine incorporation assay; assay type: functional; method in brief: as §3
Rattus norvegicus [14] = assay: Cmax in Sprague-Dawley rat assessed as 9-((2R,3R,4S,5R)-5-(((((2-(1H-Indol-3-yl)ethyl)amino)-(hydroxy)phosphoryl)oxy)methyl)-3,4-dihydroxytetrahydrofuran-2-yl)-2-amino-7-(2-(4-chlorophenoxy)ethyl)-6-oxo-6,9-dihydro-1H-purin-7-ium level at 25 mg/kg, po measured at 30 mins post dose by LC-MS/MS analysis; assay type: ADME, organism-based; design: dose 25 mg/kg, route oral; conditions: in vivo, 0.5 h; method in brief: as §2
[15] = target: Eukaryotic translation initiation factor 4E-binding protein 1 (Homo sapiens) (UniProt Q13541); assay: Inhibition of 4EBP1 phosphorylation at Ser 65 residues in human Mino cells at 100 uM after 48 hrs by Western blot analysis; assay type: cell-based; method in brief: as §4
[16] = target: T1, Adenosine 5'-monophosphoramidase HINT1; assay: Prodrug activation in human Z138 cells assessed as hint1-mediated 2-amino-7-(2-(4-chlorophenoxy)ethyl)-9-((2R,3R,4S,5R)-3,4-dihydroxy-5-(phosphonooxymethyl)tetrahydrofuran-2-yl)-6-oxo-6,9-dihydro-1H-purin-7-ium formation per 5 million cells at 150 uM after 12 hrs by LC-MS/MS analysis relative to 9-((2R,3R,4S,5R)-5-(((((2-(1H-Indol-3-yl)ethyl)amino)-(hydroxy)phosphoryl)oxy)methyl)-3,4-dihydroxytetrahydrofuran-2-yl)-2-amino-7-(2-(4-chlorophenoxy)ethyl)-6-oxo-6,9-dihydro-1H-purin-7-ium; assay type: cell-based; method in brief: as §6
[17] = target: T1, Adenosine 5'-monophosphoramidase HINT1; assay: Prodrug activation in human GRANTA-519 cells assessed as Hint1 mediated 2-amino-7-(2-(4-chlorophenoxy)ethyl)-9-((2R,3R,4S,5R)-3,4-dihydroxy-5-(phosphonooxymethyl)tetrahydrofuran-2-yl)-6-oxo-6,9-dihydro-1H-purin-7-ium formation per 5 million cells at 150 uM after 12 hrs by LC-MS/MS analysis; assay type: cell-based
Method in brief: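 Five million MCL cells in RPMI/10% FBS with penicillin, streptomycin and L-glutamine were exposed to compound (150 µM) for 12 h at 37 °C. Cells were washed in cold PBS, extracted in MeOH/NH4OAc (60:40) with 80 fmol internal standards, freeze-thawed three times, then filtered and dried. Residue was taken up in HEPES for LC-MS/MS, quantified against an internal-standard curve.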

[18] = target: Eukaryotic translation initiation factor 4E (Homo sapiens) (UniProt P06730); assay: Inhibition of eIF4E in human Mino cells assessed as down regulation of c-Myc mRNA expression at 100 uM by RT-PCR based RNA Immunoprecipitation; assay type: cell-based
Method in brief: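 RNA-immunoprecipitation on Mino cells with a RNA-binding protein immunoprecipitation kit.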

[19] = AUC (0 to 8 hrs) in Sprague-Dawley rat plasma at 25 mg/kg, po by LC-MS/MS analysis; assay type: ADME, organism-based; design: time < 8 hr, dose 25 mg/kg, route oral; method in brief: as §2
Plasma = assay: Prodrug activation in Sprague-Dawley rat assessed as Hint1 mediated 2-amino-7-(2-(4-chlorophenoxy)ethyl)-9-((2R,3R,4S,5R)-3,4-dihydroxy-5-(phosphonooxymethyl)tetrahydrofuran-2-yl)-6-oxo-6,9-dihydro-1H-purin-7-ium formation in plasma at 2.5 mg/kg, iv or 25 mg/kg, po by LC-MS/MS analysis; assay type: organism-based; conditions: in vivo; method in brief: as §2
[20] = Cytotoxicity against human Mino cells assessed as reduction in cell survival at 100 uM after 48 hrs in presence of doxorubicin by Annexin V/propidium iodide based flow cytometric analysis; method in brief: as §1
[21] = target: Eukaryotic translation initiation factor 4E (Homo sapiens) (UniProt P06730); assay: Inhibition of eIF4E in human Mino cells assessed as increase in p27 protein expression after 48 hrs by Western blot method; assay type: cell-based; method in brief: as §4
Z-138 [22] = assay: Antiproliferative activity against human Z138 cells at 200 uM preincubated for 48 hrs followed by thymidine addition measure after 16 hrs by Thymidine incorporation assay; assay type: functional; method in brief: as §3

Chain of Eukaryotic translation initiation factor 4E (Homo sapiens) (P06730 whole entry): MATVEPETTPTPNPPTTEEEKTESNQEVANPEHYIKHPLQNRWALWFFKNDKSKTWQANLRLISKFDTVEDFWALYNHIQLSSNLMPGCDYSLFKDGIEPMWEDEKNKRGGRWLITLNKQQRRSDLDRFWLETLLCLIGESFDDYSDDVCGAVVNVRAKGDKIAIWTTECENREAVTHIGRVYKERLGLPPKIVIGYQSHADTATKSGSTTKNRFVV
T1 sequence (P49773 whole entry): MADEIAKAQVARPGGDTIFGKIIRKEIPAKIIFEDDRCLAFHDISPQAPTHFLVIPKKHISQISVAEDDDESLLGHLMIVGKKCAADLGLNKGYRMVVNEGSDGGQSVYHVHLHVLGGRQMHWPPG
Chain of Eukaryotic translation initiation factor 4E-binding protein 1 (Homo sapiens) (Q13541 whole entry): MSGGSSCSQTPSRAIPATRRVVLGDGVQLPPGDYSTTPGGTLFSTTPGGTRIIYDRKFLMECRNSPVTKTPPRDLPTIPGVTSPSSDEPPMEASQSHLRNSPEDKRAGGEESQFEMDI

Compound: CSCCOP(=O)(NCCc1c[nH]c2ccccc12)OC[C@H]1O[C@@H](n2c[n+](CCOc3ccc(Cl)cc3)c3c(=O)[nH]c(N)nc32)[C@H](O)[C@@H]1O (stereo not given in full)
- pIC50 (Granta-519 [1]): < 3.70
- half-life [2]: 79 min
- Activity (Z-138 [3]): Dose-dependent effect
- inhibition [4]: Dose-dependent effect
- bioavailability [5]: 23%
- half-life at 80 µM [6]: 510 min
- Activity (Granta-519 [7]): Dose-dependent effect
- pIC50 (Granta-519 [7]): 4.30
- pIC50 [8]: 4.30
- Activity (Mino): Dose-dependent effect
- Drug metabolism [9]: 218 pmol
- inhibition [10]: Active
- CL (Rattus norvegicus [11]): 1.8 L/min/kg
- inhibition [12]: Dose-dependent effect
- Activity (Granta-519 [13]): 100%
- Cmax (Rattus norvegicus [14]): 6 ng/mL
- inhibition [15]: inactive
- fold change (FC) [16]: 520
- Drug metabolism [17]: 10.3 pmol
- inhibition [18]: inactive
- AUC(0-t) at 8 h [19]: 28.3 ng·h/mL
- Drug metabolism (Plasma): Metabolite_Notdetected
- Activity [20]: Non-Toxic
- inhibition [21]: Dose-dependent effect
- Activity (Z-138 [22]): 100%
